Type in all cases: functional
Test [1] deals with Staphylococcus epidermidis. The experiment in a line: Antimicrobial activity against Staphylococcus epidermidis DSM3269 by […]. Background: In agar diffusion tests the substance spreads into inoculated agar from a disc or well.
In test [2] the test system is Staphylococcus aureus. The experiment in a line: Antimicrobial activity against Staphylococcus aureus ATCC 29213 administered as powder at 45 degC after 24 hrs. The following applies: ATCC 29213, 24 h. The gist of the method: (§1)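 Antimicrobials, as powder or in solution as used for MIC testing, held at 45°C for 1 and 24 h in three independent experiments. MICs were then determined by the CLSI microtiter plate method in cation-adjusted Mueller-Hinton medium, with MHB containing 50 μg/ml calcium for daptomycin. Values are median (range) […] in mg/liter.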

Test [3] concerns Staphylococcus aureus. Briefly: Antimicrobial activity against Staphylococcus aureus ATCC 29213 by […].
Test [4] deals with Staphylococcus epidermidis. The experiment in a line: Antimicrobial activity against Staphylococcus epidermidis isolate KO8 isolated from healthy human skin by […].
Test [5] concerns Staphylococcus. The experiment in a line: Antimicrobial activity against coagulase-negative Staphylococcus isolated from human preoperative skin by […].
The subject of test [6] is Staphylococcus aureus. The experiment in a line: Antimicrobial activity against Staphylococcus aureus isolated from human preoperative skin by […].
The test system of test [7] is Staphylococcus aureus. Briefly: Antimicrobial activity against Staphylococcus aureus isolated from human prosthetic joint infection site by […].
Test [8] has as its system Staphylococcus. Briefly: Antimicrobial activity against coagulase-negative Staphylococcus isolated from human prosthetic joint infection site by […].
In test [9] the test system is Staphylococcus epidermidis. The experiment in a line: Antimicrobial activity against Staphylococcus epidermidis isolate OR1 treated in solution at 45 degC after 24 hrs. Particulars: isolate OR1, 24 h. The gist of the method: as §1
The subject of test [10] is Staphylococcus. Briefly: Antimicrobial activity against Staphylococcus isolates biofilms assessed as decrease in bacterial load at 100 mg/litre at ambient temperature of 35 degC after 24 hrs relative to baseline. Summed up: (§2)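 24-h static biofilms of the staphylococcal isolates were exposed to drug for 24 h at 35, 40 or 45°C. Biofilms were not fixed but scraped off and resuspended in MHB, then serially diluted and 0.1 ml plated on blood agar, read after 48 h at 35°C in ambient air. Done in duplicate as mean log10 CFU/ml; log reduction was taken versus untreated biofilm.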

For test [11], the system named is Staphylococcus. Briefly: Antimicrobial activity against Staphylococcus isolates biofilms assessed as decrease in bacterial load at 25 mg/litre at ambient temperature of 45 degC after 24 hrs relative to baseline. The gist of the method:
as §2

Test [12] has as its system Staphylococcus. The experiment in a line: Antimicrobial activity against Staphylococcus isolates biofilms assessed as decrease in bacterial load at 100 mg/litre at ambient temperature of 40 degC after 24 hrs relative to baseline. The gist of the method:
as §2

Test [13] relates to Staphylococcus. Briefly: Antimicrobial activity against Staphylococcus isolates biofilms assessed as decrease in bacterial load at 100 mg/litre at ambient temperature of 45 degC after 24 hrs relative to baseline. The gist of the method:
as §2

Test [14] deals with Staphylococcus. Briefly: Antimicrobial activity against Staphylococcus isolates biofilms assessed as change in optical density ratio of biofilms at 50 mg/litre at ambient temperature of 35 degC after 24 hrs relative to baseline. Summed up:
(§3)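 Static microtiter biofilms of 34 clinical S. aureus and CoNS isolates from orthopedic implant infections or preoperative skin, plus reference strains. Inoculum was McFarland 0.5 diluted 1:100 in calcium-supplemented MHB, grown 24 h at 35°C in ambient air. Established biofilms were exposed to drug for 24 h at 35, 40 or 45°C, then formalin-fixed and stained with 1% crystal violet for 5 min, and OD read at 550 nm in quadruplicate.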

The test system of test [15] is Staphylococcus. Briefly: Antimicrobial activity against Staphylococcus isolates biofilms assessed as change in optical density ratio of biofilms at 100 mg/litre at ambient temperature of 35 degC after 24 hrs relative to baseline. Summed up: as §3
The subject of test [16] is Staphylococcus. Briefly: Antimicrobial activity against Staphylococcus isolates biofilms assessed as change in optical density ratio of biofilms at 500 mg/litre at ambient temperature of 35 degC after 24 hrs relative to baseline. Summed up:
as §3

Test [17] concerns Staphylococcus. Briefly: Antimicrobial activity against Staphylococcus isolates biofilms assessed as change in optical density ratio of biofilms at 50 mg/litre at ambient temperature of 40 degC after 24 hrs relative to baseline. Summed up: as §3
The test system of test [18] is Staphylococcus. The experiment in a line: Antimicrobial activity against Staphylococcus isolates biofilms assessed as change in optical density ratio of biofilms at 100 mg/litre at ambient temperature of 40 degC after 24 hrs relative to baseline. The gist of the method: as §3
Test [19] deals with Staphylococcus. The experiment in a line: Antimicrobial activity against Staphylococcus isolates biofilms assessed as change in optical density ratio of biofilms at 500 mg/litre at ambient temperature of 40 degC after 24 hrs relative to baseline. The gist of the method: as §3
In test [20] the test system is Staphylococcus. Briefly: Antimicrobial activity against Staphylococcus isolates biofilms assessed as change in optical density ratio of biofilms at 50 mg/litre at ambient temperature of 45 degC after 24 hrs relative to baseline. The gist of the method: as §3
Test [21] deals with Staphylococcus. The experiment in a line: Antimicrobial activity against Staphylococcus isolates biofilms assessed as change in optical density ratio of biofilms at 100 mg/litre at ambient temperature of 45 degC after 24 hrs relative to baseline. Summed up: as §3
Test [22] relates to Staphylococcus. The experiment in a line: Antimicrobial activity against Staphylococcus isolates biofilms assessed as change in optical density ratio of biofilms at 500 mg/litre at ambient temperature of 45 degC after 24 hrs relative to baseline. Summed up: as §3
The subject of test [23] is Staphylococcus. The experiment in a line: Antimicrobial activity against Staphylococcus isolates biofilms assessed as decrease in bacterial load at 500 mg/litre at ambient temperature of 40 degC after 24 hrs relative to baseline. The gist of the method: as §2
Test [24] has as its system Staphylococcus. Briefly: Antimicrobial activity against Staphylococcus isolates biofilms assessed as decrease in bacterial load at 500 mg/litre at ambient temperature of 45 degC after 24 hrs relative to baseline. The gist of the method:
as §2

The test system of test [25] is Staphylococcus. Briefly: Antimicrobial activity against Staphylococcus isolates biofilms assessed as change in optical density ratio of biofilms at 250 mg/litre at ambient temperature of 35 degC after 24 hrs relative to baseline. The gist of the method:
as §3

Test [26] concerns Staphylococcus. Briefly: Antimicrobial activity against Staphylococcus isolates biofilms assessed as change in optical density ratio of biofilms at 1000 mg/litre at ambient temperature of 35 degC after 24 hrs relative to baseline. Summed up: as §3
Test [27] has as its system Staphylococcus. The experiment in a line: Antimicrobial activity against Staphylococcus isolates biofilms assessed as change in optical density ratio of biofilms at 250 mg/litre at ambient temperature of 40 degC after 24 hrs relative to baseline. The gist of the method: as §3
Test [28] relates to Staphylococcus. The experiment in a line: Antimicrobial activity against Staphylococcus isolates biofilms assessed as change in optical density ratio of biofilms at 1000 mg/litre at ambient temperature of 40 degC after 24 hrs relative to baseline. Summed up: as §3
The test system of test [29] is Staphylococcus. The experiment in a line: Antimicrobial activity against Staphylococcus isolates biofilms assessed as change in optical density ratio of biofilms at 250 mg/litre at ambient temperature of 45 degC after 24 hrs relative to baseline. The gist of the method:
as §3

For test [30], the system named is Staphylococcus. Briefly: Antimicrobial activity against Staphylococcus isolates biofilms assessed as change in optical density ratio of biofilms at 1000 mg/litre at ambient temperature of 45 degC after 24 hrs relative to baseline. Summed up: as §3

Consider three molecules from ChEMBL document CHEMBL1671740, “Increased temperature enhances the antimicrobial effects of daptomycin, vancomycin, tigecycline, fosfomycin, and cefamandole on staphylococcal biofilms” (2010).

Converted amounts (≈) assume the structure as drawn. The source made the active and inactive calls.

As to `CCCCCCCCCC(=O)N[C@@H](Cc1c[nH]c2ccccc12)C(=O)N[C@H](CC(N)=O)C(=O)N[C@@H](CC(=O)O)C(=O)N[C@@H]1C(=O)NCC(=O)N[C@@H](CCCN)C(=O)N[C@@H](CC(=O)O)C(=O)N[C@H](C)C(=O)N[C@@H](CC(=O)O)C(=O)NCC(=O)N[C@H](CO)C(=O)N[C@@H]([C@H](C)CC(=O)O)C(=O)N[C@@H](CC(=O)c2ccccc2N)C(=O)O[C@@H]1C`, the minimum inhibitory concentration (MIC) in test [1] amounted to 0.25 µg/mL (≈ 0.154 µM); in the test with Staphylococcus aureus [2], 0.5 µg/mL (≈ 0.309 µM); against Staphylococcus aureus [3] it was 0.125 µg/mL (≈ 0.0771 µM); in test [4], 0.25 µg/mL (≈ 0.154 µM); against Staphylococcus [5], 0.25 µg/mL (≈ 0.154 µM); against Staphylococcus aureus [6], 0.125 µg/mL (≈ 0.0771 µM). In addition, the minimum inhibitory concentration (MIC) came to 0.125 µg/mL (≈ 0.0771 µM) with Staphylococcus aureus [7], 0.125 µg/mL (≈ 0.0771 µM) in the test on Staphylococcus [8] and 1 µg/mL (≈ 0.617 µM) in [9]. Besides, the “fold change (FC)” value in the test with Staphylococcus [10] was 2; with Staphylococcus [11] it was 1.2; with Staphylococcus [12], 3.6; in the test on Staphylococcus [13], 3.3.

As for `Cn1nnnc1SCC1=C(C(=O)O)N2C(=O)[C@@H](NC(=O)[C@H](O)c3ccccc3)[C@H]2SC1` [CEFAMANDOLE], the MIC turned out to be 0.5 µg/mL (≈ 1.08 µM) in test [1]; 0.25 µg/mL (≈ 0.541 µM) in the test on Staphylococcus aureus [2]; 0.5 µg/mL (≈ 1.08 µM) in the test on Staphylococcus aureus [3]; 0.25 µg/mL (≈ 0.541 µM) in [4]; 0.25 µg/mL (≈ 0.541 µM) in the test on Staphylococcus [5]; 0.25 µg/mL (≈ 0.541 µM) in the test on Staphylococcus aureus [6]. Besides, the minimal inhibitory concentration (MIC) turned out to be 1 µg/mL (≈ 2.16 µM) with Staphylococcus aureus [7], 1 µg/mL (≈ 2.16 µM) with Staphylococcus [8] and 2 µg/mL (≈ 4.32 µM) in [9]. Further, the Ratio with Staphylococcus [14] turned out to be 1.29; in the test on Staphylococcus [15], 1.12; in the test with Staphylococcus [16] it was 1.27; in the test on Staphylococcus [17], 1.07; in the test with Staphylococcus [18] it was 1.06; in the test on Staphylococcus [19] it was 0.62. Also, the Ratio was 0.86 in the test with Staphylococcus [20], 0.63 in the test on Staphylococcus [21] and 0.65 in the test on Staphylococcus [22]. Besides, the outcome in the test with Staphylococcus [10] was inactive. For the same molecule, the “fold change (FC)” value in the test with Staphylococcus [23] and in the test with Staphylococcus [24] was 2 in each case.

For the molecule `C[C@@H]1O[C@@H]1P(=O)(O)O` [FOSFOMYCIN], the MIC amounted to 1 µg/mL (≈ 7.24 µM) in [1]; 1 µg/mL (≈ 7.24 µM) against Staphylococcus aureus [2]; 4 µg/mL (≈ 29 µM) against Staphylococcus aureus [3]; 16 µg/mL (≈ 116 µM) in [4]; 32 µg/mL (≈ 232 µM) in the test with Staphylococcus [5]; 64 µg/mL (≈ 464 µM) in the test with Staphylococcus aureus [6]. The values for the MIC (against Staphylococcus aureus [7]; in the test with Staphylococcus [8]; in [9]) were 4 µg/mL (≈ 29 µM), 16 µg/mL (≈ 116 µM) and 32 µg/mL (≈ 232 µM), respectively. Also, the Ratio in the test on Staphylococcus [25] is reported as 1.01; in the test on Staphylococcus [26], 0.78; with Staphylococcus [27] it was 0.75; in the test with Staphylococcus [28], 0.65; in the test with Staphylococcus [29], 0.69; with Staphylococcus [30], 0.63. Also, in the test on Staphylococcus [10], the outcome was inactive.

Broadly, the MIC is the smallest concentration in the dilution series that meets the test's criterion for growth inhibition. A low value points to a more susceptible organism.
